This passage reports MIC, inhibition and ED50 results from ChEMBL document CHEMBL2062386, “Discovery of LFF571: an investigational agent for Clostridium difficile infection” (J Med Chem, 2012).

≈ marks a conversion by molar mass, not a printed value.

Holding throughout (assay type): functional
Assay [1] relates to Enterococcus faecalis. Briefly: Antibacterial activity against Enterococcus faecalis ATCC 29212 by broth microdilution method. A digest of the protocol: (§1)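 Broth microdilution MICs were run per CLSI M07-A8 (2009). The strain panel included C. difficile ATCC 43255, E. faecalis ATCC 29212 and S. pyogenes ATCC BAA-595.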
Assay [2] is described as follows: Antibacterial activity against Clostridium difficile ATCC 43255 by broth microdilution method. Conditions: Clostridioides difficile. A digest of the protocol: as §1
A further assay concerns Escherichia coli. Briefly: Inhibition of protein synthesis in Escherichia coli S30 extract at 2 uM after 75 mins by luciferase based luminescence assay relative to GE2270A.
The subject of assay [3] is Enterococcus faecalis. Briefly: Antibacterial activity against Enterococcus faecalis NB04025 infected in CD1 mouse assessed as mouse survival up to 5 days. Conditions: NB04025, 120 h. A digest of the protocol:
(§2)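 Female CD1 mice (21–25 g) were infected ip with 1 × 10^8 CFU/mouse, 10–100× the minimal lethal dose. E. faecalis NB04025 was given in 50% rat fecal extract and S. aureus ATCC 49951 in 0.9% NaCl. Compound was given by iv tail-vein bolus at 1 and 5 h post-inoculation, at several dose levels (6 mice/group). ED50 with 95% CI was derived by probit analysis of day-5 survival.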

The next assay concerns Streptococcus pyogenes. As to the kind of experiment: Antibacterial activity against Streptococcus pyogenes ATCC BAA-595 by broth microdilution method. A digest of the protocol: as §1
For assay [4], the system named is Staphylococcus aureus. As to the kind of experiment: Antibacterial activity against Staphylococcus aureus ATCC 49951 infected in CD1 mouse assessed as mouse survival up to 5 days. Conditions: ATCC 49951, 120 h. A digest of the protocol:
as §2

The test system of assay [5] is Staphylococcus aureus. Briefly: Antibacterial activity against Staphylococcus aureus A4.018 by broth microdilution method.
Another assay deals with Enterococcus faecium. Briefly: Antibacterial activity against Enterococcus faecium 7130724 by broth microdilution method.

In the case of `CNC(=O)C[C@@H]1NC(=O)c2csc(n2)-c2ccc(-c3nc(N(CCCCCCC(=O)O)C(=O)O[C@H]4CC[C@H](C(=O)O)CC4)cs3)nc2-c2csc(n2)-c2csc(n2)[C@H]([C@@H](O)c2ccccc2)NC(=O)CNC(=O)c2nc(sc2COC)[C@H](C(C)C)NC(=O)c2nc1sc2C`, the minimal inhibitory concentration (MIC) in the assay on Enterococcus faecalis [1] is less than 0.06 µg/mL; in assay [2] it was 0.06 µg/mL (≈ 0.043 µM); in the assay on Streptococcus pyogenes, 2 µg/mL (≈ 1.43 µM); against Staphylococcus aureus [5], 0.25 µg/mL (≈ 0.179 µM); against Enterococcus faecium, 0.125 µg/mL (≈ 0.0896 µM). This compound had an inhibition at 2 µM with Escherichia coli of 67%. In addition, the ED50 in the assay on Enterococcus faecalis [3] is 1 mg/kg; with Staphylococcus aureus [4], 6.6 mg/kg.

With `CNC(=O)C[C@@H]1NC(=O)c2csc(n2)-c2ccc(-c3nc(NC(=O)CC[C@@H](CC(=O)O)C(=O)O)cs3)nc2-c2csc(n2)-c2csc(n2)[C@H]([C@@H](O)c2ccccc2)NC(=O)CNC(=O)c2nc(sc2COC)[C@H](C(C)C)NC(=O)c2nc1sc2C`, the minimal inhibitory concentration (MIC) in the assay on Enterococcus faecalis [1] is 16 µg/mL (≈ 12.6 µM); in assay [2], 4 µg/mL (≈ 3.15 µM); against Streptococcus pyogenes, more than 32 µg/mL; against Staphylococcus aureus [5], 32 µg/mL (≈ 25.2 µM); against Enterococcus faecium it was 32 µg/mL (≈ 25.2 µM). Also, the inhibition at 2 µM with Escherichia coli stood at 30%.

As for `CNC(=O)C[C@@H]1NC(=O)c2csc(n2)-c2ccc(-c3nc(N(CCCCC(=O)O)C(=O)[C@H]4CC[C@H]4C(=O)O)cs3)nc2-c2csc(n2)-c2csc(n2)[C@H]([C@@H](O)c2ccccc2)NC(=O)CNC(=O)c2nc(sc2COC)[C@H](C(C)C)NC(=O)c2nc1sc2C`, the MIC in the assay on Enterococcus faecalis [1] was 16 µg/mL (≈ 12.1 µM); in assay [2], 4 µg/mL (≈ 3.02 µM); in the assay with Streptococcus pyogenes, more than 32 µg/mL; in the assay on Staphylococcus aureus [5], 32 µg/mL (≈ 24.2 µM); against Enterococcus faecium, 32 µg/mL (≈ 24.2 µM). Moreover, the inhibition at 2 µM with Escherichia coli was 30%.

Regarding `CNC(=O)C[C@@H]1NC(=O)c2csc(n2)-c2ccc(-c3nc(N(C/C=C/C(=O)O)C(=O)O[C@H]4CC[C@H](C(=O)O)CC4)cs3)nc2-c2csc(n2)-c2csc(n2)[C@H]([C@@H](O)c2ccccc2)NC(=O)CNC(=O)c2nc(sc2COC)[C@H](C(C)C)NC(=O)c2nc1sc2C`, the MIC is 0.25 µg/mL (≈ 0.185 µM) against Enterococcus faecalis [1]; 0.03 µg/mL (≈ 0.0222 µM) in assay [2]; 2 µg/mL (≈ 1.48 µM) against Streptococcus pyogenes; 0.5 µg/mL (≈ 0.37 µM) against Staphylococcus aureus [5]; 0.5 µg/mL (≈ 0.37 µM) in the assay with Enterococcus faecium. This compound returned an inhibition at 2 µM with Escherichia coli of 67%.

For `CNC(=O)C[C@@H]1NC(=O)c2csc(n2)-c2ccc(-c3nc(N(CCCCC(=O)O)C(=O)O[C@@H]4CC[C@@H](C(=O)O)C[C@H]4CCCCC(=O)O)cs3)nc2-c2csc(n2)-c2csc(n2)[C@H]([C@@H](O)c2ccccc2)NC(=O)CNC(=O)c2nc(sc2COC)[C@H](C(C)C)NC(=O)c2nc1sc2C`, the MIC was found to be 4 µg/mL (≈ 2.73 µM) in the assay on Enterococcus faecalis [1]; 0.25 µg/mL (≈ 0.17 µM) in assay [2]; 4 µg/mL (≈ 2.73 µM) against Streptococcus pyogenes; 8 µg/mL (≈ 5.45 µM) against Staphylococcus aureus [5]; 4 µg/mL (≈ 2.73 µM) against Enterococcus faecium. Moreover, the inhibition at 2 µM in the assay on Escherichia coli stood at 50%.

Consider `CNC(=O)C[C@@H]1NC(=O)c2csc(n2)-c2ccc(-c3nc(N(CCCC(=O)O)C(=O)c4ccc(C(=O)O)cn4)cs3)nc2-c2csc(n2)-c2csc(n2)[C@H]([C@@H](O)c2ccccc2)NC(=O)CNC(=O)c2nc(sc2COC)[C@H](C(C)C)NC(=O)c2nc1sc2C`, for which the minimum inhibitory concentration (MIC) against Enterococcus faecalis [1] is 16 µg/mL (≈ 12 µM); in assay [2], 4 µg/mL (≈ 3 µM); in the assay with Streptococcus pyogenes, more than 32 µg/mL; against Staphylococcus aureus [5], 32 µg/mL (≈ 24 µM); in the assay with Enterococcus faecium, 32 µg/mL (≈ 24 µM). The compound further yielded an inhibition at 2 µM in the assay on Escherichia coli of 30%.
